Published values collected from several papers.
Compare with care: the assays were run in different laboratories.
Target: Mitogen-activated protein kinase kinase kinase 20 (MAP3K20, Homo sapiens, UniProt Q9NYL2)

Compound | observed | action | technique | tested at | endpoint | value
CC(=O)c1c(NS(C)(=O)=O)c2cc(-c3ccc(Cl)cc3)c(-c3ccc(Cl)cc3Cl)nc2n(C)c1=O | cell-free assay |  | competition with immobilised ligand | 1 µM | remaining binding | 92%
N#CCCc1ccc2c(c1)-c1[nH]c3ccc([N+](=O)[O-])cc3c1CC(=O)N2 | cell-free assay |  |  | 0.5 µM | remaining signal | 88.6%
Nc1ncnc2c1ncn2[C@@H]1O[C@H](COP(=O)(O)OP(=O)(O)OP(=O)(O)O)[C@@H](O)[C@H]1O | enzyme activity | substrate | mass spectrometry |  | Km | 140 µM
CNC(=O)c1ccc(Nc2ncc(C(F)(F)F)c(NCc3nccnc3N(C)S(C)(=O)=O)n2)cc1 | cell-free assay |  | competition with immobilised ligand | 0.1 µM | remaining binding | 100%
COc1cc2nccc(Oc3ccc(NC(=O)c4c5n(n(-c6ccc(F)cc6)c4=O)CCCC5)cc3)c2cc1OC | enzyme activity | inhibitor |  | 0.1 µM | inhibition | -4%
COc1cc2ncnc(Nc3ccc(F)c(Cl)c3)c2cc1OCCCN1CCOCC1 | cell-free assay |  |  | 0.5 µM | remaining signal | 96.2%
CC(=O)N1CCC(c2ccc(C(=O)NC(=N)N)cc2C(F)(F)F)CC1 | cell-free assay |  | competition with immobilised ligand | 1 µM | remaining binding | 100%
CCOc1cc(-c2nncn2C)ccc1Nc1ncc2cc(C)nc(NCC(C)(C)C)c2n1 | cell-free assay |  | TR-FRET | 1 µM | inhibition | ≤ 15%
COc1cc(Cl)c(C(=O)N[C@@H](CN[C@H]2CC[C@@H](N)CC2)Cc2ccc(C#N)cc2)cc1-c1ccc(CN[C@H](C)c2ccc(C)cc2)o1 | enzyme activity | inhibitor |  | 1 µM | remaining activity | 97%
Cn1c2c(Cl)c(Cl)ccc2c2cn[nH]c(=O)c21 | thermal stability |  | DSF | 10 µM | ΔTm | 0.4 °C
CNC(=O)c1cc(Oc2ccc(NC(=O)Nc3ccc(Cl)c(C(F)(F)F)c3)cc2)ccn1 | cell-free assay |  |  | 0.5 µM | remaining signal | 16.7%
CCC1(CC)NC(=O)c2c(c3ccc(Cl)c(Cl)c3n2C)C1C#N (centres unmarked) | thermal stability |  | DSF | 10 µM | ΔTm | 0 °C
Cc1ccc(C(=O)Nc2ccc(CN3CCN(C)CC3)c(C(F)(F)F)c2)cc1C#Cc1cnc2cccnn12 | enzyme activity | inhibitor |  | 23.5 nM | remaining activity | 2.9%
CSc1cccnc1N1CCN(Cc2nc3ccccc3[nH]2)CC1 | cell-free assay |  | competition with immobilised ligand | 1 µM | remaining binding | 100%
O=C1NC(=O)c2cc(Nc3ccc(F)cc3)c(Nc3ccc(F)cc3)cc21 | cell-free assay |  |  | 0.5 µM | remaining signal | 94.5%
COc1cccc2c(NCc3ccccc3)nc(-n3c(N)nc4ccccc43)nc12 | target engagement in cells | inhibitor | chemoproteomics | 20 mM | inhibition | -3.3%
Cn1c2c(Cl)c(Cl)ccc2c2cc[nH]c(=O)c21 | thermal stability |  | DSF | 10 µM | ΔTm | -0.2 °C
Cc1c(C(=O)O)cc(-c2ccc(C3CCNCC3)cc2)c2ccc(-c3ccc(C(F)(F)F)cc3)cc12 | binding |  | competition with immobilised ligand | 1 µM | remaining binding | 100%
Cn1c2c(Cl)c(Cl)ccc2c2cc(N)[nH]c(=O)c21 | thermal stability |  | DSF | 10 µM | ΔTm | 0.6 °C
CC(C)(C)c1nc2c(s1)c1nc(N)ncc1c1ccc(NS(=O)(=O)c3c(F)cccc3F)c(F)c12 | enzyme activity | inhibitor | radiometric | 1 µM | remaining activity | 103%
COc1ccc2c(O[C@@H]3C[C@H]4C(=O)N[C@]5(C(=O)O)CC5/C=C\CCCCC[C@H](NC(=O)OC5CCCC5)C(=O)N4C3)cc(-c3csc(NC(=O)C(C)C)n3)nc2c1C (some centres unmarked) | cell-free assay |  | competition with immobilised ligand | 1 µM | remaining binding | 83%
CCCCNc1ncc2c(-c3ccc(F)cc3)nn(C[C@H]3CC[C@H](N)CC3)c2n1 | target engagement in cells | inhibitor | chemoproteomics | 20 mM | inhibition | 35.9%
Cn1c2c(c3ccccc31)C(C#N)C(C)(C)NC2=O (centres unmarked) | thermal stability |  | DSF | 10 µM | ΔTm | -0.3 °C
O=C(Nc1cnn(-c2csc(C(=O)NC3COC3)c2)c1)Nc1ccccc1Cl | enzyme activity | inhibitor |  | 5 µM | remaining activity | 101%
O=C(N1CCS(=O)(=O)CC1)N1C[C@H](c2ccc(OC(F)(F)F)cc2)C[C@H](c2nc(C3CC3)no2)C1 | cell-free assay |  | competition with immobilised ligand | 1 µM | remaining binding | 100%
Cn1c2c(c3ccc(Cl)c(Cl)c31)C(C#N)C(C)(C)NC2=O (centres unmarked) | thermal stability |  | DSF | 10 µM | ΔTm | 0.4 °C
